From paper PMC9283305 (Nitric oxide : biology and chemistry, 2022)
Read-outs that look alike come from different tables or passages of the source.

Legend:
[1] = Imidazole binding to ferric cytoglobin by UV-Vis difference spectroscopy; set-up: species or system human; conditions: read-out: Imidazole KD; ferric protein
Method in brief: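 Ferric globin (5–15 μM) was titrated with imidazole stocks (1–100 mM) to about 100–15000 μM final. Buffer was 100 mM sodium phosphate, pH 7.4, at 25 °C. UV-Vis difference spectra were taken, and the max–min absorbance difference was plotted against ligand. KD came from a 1:1 quadratic binding fit. At least triplicate, with ≥2 protein batches; mean ± SD.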

[2] = 37°C, 100 mM sodium phosphate, pH 7.4; cited from earlier work
[3] = cited from earlier work
[4] = cited from earlier work; remark: listed apart in the source

B1: Cytoglobin Wild-type: wild-type (WT) human Cygb protein, His-tagged, recombinantly expressed (protein, UniProt Q8WWM9 1-190, looked up)
Cytoglobin: MEKVPGEMEIERRERSEELSEAERKAVQAMWARLYANCEDVGVAILVRFFVNFPSAKQYFSQFKHMEDPLEMERSPQLRKHACRVMGALNTVVENLHDPDKVSSVLALVGKAHALKHKVEPVYFKILSGVILEVVAEEFASDFPPETQRAWAKLRGLIYSHVTAAYKEVGWVQQVPNATTPPATLPSSGP
modifications: His-tag
For B1, the Kd [1] is listed as about 1000 µM, the Autoxidation rate [2] is listed as 0.270 ± 0.020^a min^−1 and the “Nitrite reductase reaction rate constant” value ([3]; 37°C, 100 mM sodium phosphate, pH 7.4) is listed as 1.14 ± 0.07^e M^−1s^−1. The Nitrite reduction rate ([3]; in the presence of the intramolecular disulfide bond) was 32.3 M⁻¹ s⁻¹, the Binding to lipids ([4]; Cygb with the reduced thiols) was “little or no binding” and the Kd ([4]; read-out: KD for lipids such as oleic acid and cardiolipin) was about 1 µM.
